In PMC4267294 (RSC advances, 2014):

What was measured:
[1] = Optical/chemical stability of fluorophores in 100% warm serum; format: in vitro ADME, bovine; conditions: 24 h
In short: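 Test fluorophores (10 mM DMSO stock, 100 μM working solution) were diluted into 100% FBS buffered with 50 mM HEPES, pH 7.4, and held at 37 °C. Optical stability was followed over time to 24 h by absorbance and fluorescence spectra, under 770 nm laser excitation at 10 mW.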

[2] = In vivo biodistribution and clearance in rodents after intravenous injection; design: species or system CD-1 mice and SD rats; conditions: rodent, 4 h post-injection
In short: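 Male CD-1 mice (≈25 g) and male Sprague-Dawley rats (≈250 g) were anaesthetised with ketamine 100 mg/kg plus xylazine 10 mg/kg i.p. They received test compound i.v. (mice 25 nmol, rats 100 nmol) and were imaged 4 h later on the FLARE NIR system (760 nm excitation, 11.0 mW/cm2; 810 ± 20 nm emission). Organ signal-to-background was calculated against surrounding muscle, with ≥3 animals per time point, mean ± s.d.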

Stability = format: in vitro ADME, bovine; conditions: fluorophore conjugated with a small molecule ligand, 24 h
[3] = 100% FBS supplemented with 50 mM HEPES, pH 7.4; conditions: fetal bovine, 37 °C, up to 24 h

Compound	serum stability [1]	renal excretion [2]	stable form maintained in warm serum (Stability)	fragment found [3]	not cleaved [3]
CC1(C)C(/C=C/C2=C(c3ccc(CCC(=O)O)cc3)C(=C/C=C3/N(CCC[N+](C)(C)C)c4ccc(S(=O)(=O)O)cc4C3(C)C)/CCC2)=[N+](CCC[N+](C)(C)C)c2ccc(S(=O)(=O)O)cc21 [ZW800-1C]	> 99%	> 80%	> 98%		
Cyclo(Arg-Gly-Asp-D-Tyr-Lys)				hydrolyzed form of cRGD-ZW800-1A, 24 h	>98%, 24 h
